Test results from ChEMBL document CHEMBL5303300, “EUbOPEN Chemogenomics Library - Multiplex” (2023).
Where “and” joins values, the source holds several entries; their conditions need not be identical. Identical values can stand only once.

Assays:
Assay type in all cases: toxicity, cell-based
[1] = tested on: Fibroblast; experiment: Multiplex assay against human fibroblast; conditions: number of replicates 2
Outline: (§1)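 Compound was added to live cells that had been stained at seeding with Hoechst33342, BioTracker Green Microtubule Cytoskeleton Dye, MitoTracker Red and Annexin V Alexa Fluor 680, and imaging followed on a CQ1 microscope at 37°C and 5% CO2. CellPathfinder machine-learning gating divided cells into Hoechst high-intensity objects or normal cells, normal cells into healthy, pyknosed or fragmented nuclei, and pyknosed cells into mitotic or apoptotic. Tubulin, mitochondrial-mass and membrane-permeability phenotypes are per cents of healthy-nucleus cells.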

[2] = tested on: HEK-293T; experiment: Multiplex assay against HEK293T; conditions: human, number of replicates 2; outline: as §1
[3] = tested on: U2OS; experiment: Multiplex assay against U2OS; conditions: human, number of replicates 2; outline: as §1
[4] = 12 h, 1 µM, compound concentration 1 uM
[5] = 12 h, 10 µM, compound concentration 10 uM
[6] = 24 h, 1 µM, compound concentration 1 uM
[7] = 24 h, 10 µM, compound concentration 10 uM
[8] = 48 h, 1 µM, compound concentration 1 uM
[9] = 48 h, 10 µM, compound concentration 10 uM

Q: What does the source list for `CC(C)c1c(NC(=O)Nc2ccc(Cl)cc2)c(=O)n(-c2ccccc2)n1C`?
A: Population Apoptotic (%) [1, 4]: 30% and 36%; Population Fragmented Nuclei (%) [1, 4]: 9% and 13%; Population Healthy Nuclei (%) [1, 4]: 77% and 68%; Population Hoechst High Intensity Objects (%) [1, 4]: 0%; Population Membrane Permeable-Phenotype (%) [1, 4]: 5% and 3%; Population Mitochondria Different-Phenotype (%) [1, 4]: 0%; Population Mitotic Cells (%) [1, 4]: 69% and 63%; Population Normal (%) [1, 4]: 100% and 99%; Population Pyknosed Nuclei (%) [1, 4]: 13% and 17%; Population Tubulin-Different-Phenotype (%) [1, 4]: 11% and 7%; Total Cell Count [1, 4]: 175 and 269; Population Apoptotic (%) [1, 5]: 34% and 46%; Population Fragmented Nuclei (%) [1, 5]: 9% and 7%; Population Healthy Nuclei (%) [1, 5]: 68%; Population Hoechst High Intensity Objects (%) [1, 5]: 0%; Population Membrane Permeable-Phenotype (%) [1, 5]: 2% and 11%; Population Mitochondria Different-Phenotype (%) [1, 5]: 1%; Population Mitotic Cells (%) [1, 5]: 65% and 53%; Population Normal (%) [1, 5]: 99% and 100%; Population Pyknosed Nuclei (%) [1, 5]: 21% and 24%; Population Tubulin-Different-Phenotype (%) [1, 5]: 12% and 21%; Total Cell Count [1, 5]: 122 and 191; Population Apoptotic (%) [1, 6]: 34% and 35%; Population Fragmented Nuclei (%) [1, 6]: 10% and 14%; Population Healthy Nuclei (%) [1, 6]: 75% and 71%; Population Hoechst High Intensity Objects (%) [1, 6]: 0%; Population Membrane Permeable-Phenotype (%) [1, 6]: 5% and 6%; Population Mitochondria Different-Phenotype (%) [1, 6]: 0% and 1%; Population Mitotic Cells (%) [1, 6]: 65% and 64%; Population Normal (%) [1, 6]: 100%; Population Pyknosed Nuclei (%) [1, 6]: 13%; Population Tubulin-Different-Phenotype (%) [1, 6]: 14% and 5%; Total Cell Count [1, 6]: 166 and 271; Population Apoptotic (%) [1, 7]: 48% and 35%; Population Fragmented Nuclei (%) [1, 7]: 5% and 6%; Population Healthy Nuclei (%) [1, 7]: 73% and 65%; Population Hoechst High Intensity Objects (%) [1, 7]: 0%; Population Membrane Permeable-Phenotype (%) [1, 7]: 7% and 6%; Population Mitochondria Different-Phenotype (%) [1, 7]: 0%; Population Mitotic Cells (%) [1, 7]: 52% and 64%; Population Normal (%) [1, 7]: 100%; Population Pyknosed Nuclei (%) [1, 7]: 20% and 27%; Population Tubulin-Different-Phenotype (%) [1, 7]: 13%; Total Cell Count [1, 7]: 123 and 204; Population Apoptotic (%) [1, 8]: 79% and 65%; Population Fragmented Nuclei (%) [1, 8]: 14% and 17%; Population Healthy Nuclei (%) [1, 8]: 71% and 74%; Population Hoechst High Intensity Objects (%) [1, 8]: 0%; Population Membrane Permeable-Phenotype (%) [1, 8]: 2% and 6%; Population Mitochondria Different-Phenotype (%) [1, 8]: 0%; Population Mitotic Cells (%) [1, 8]: 20% and 34%; Population Normal (%) [1, 8]: 100%; Population Pyknosed Nuclei (%) [1, 8]: 13% and 8%; Population Tubulin-Different-Phenotype (%) [1, 8]: 8% and 4%; Total Cell Count [1, 8]: 174 and 274; Population Apoptotic (%) [1, 9]: 53% and 47%; Population Fragmented Nuclei (%) [1, 9]: 17% and 14%; Population Healthy Nuclei (%) [1, 9]: 70% and 62%; Population Hoechst High Intensity Objects (%) [1, 9]: 0%; Population Membrane Permeable-Phenotype (%) [1, 9]: 8% and 10%; Population Mitochondria Different-Phenotype (%) [1, 9]: 0%; Population Mitotic Cells (%) [1, 9]: 46% and 52%; Population Normal (%) [1, 9]: 100% and 99%; Population Pyknosed Nuclei (%) [1, 9]: 11% and 23%; Population Tubulin-Different-Phenotype (%) [1, 9]: 12% and 13%; Total Cell Count [1, 9]: 134 and 222; Population Apoptotic (%) [2, 4]: 40% and 36%; Population Fragmented Nuclei (%) [2, 4]: 3% and 2%; Population Healthy Nuclei (%) [2, 4]: 85% and 86%; Population Hoechst High Intensity Objects (%) [2, 4]: 6% and 5%; Population Membrane Permeable-Phenotype (%) [2, 4]: 3% and 2%; Population Mitochondria Different-Phenotype (%) [2, 4]: 11% and 14%; Population Mitotic Cells (%) [2, 4]: 59% and 63%; Population Normal (%) [2, 4]: 93% and 94%; Population Pyknosed Nuclei (%) [2, 4]: 10% and 11%; Population Tubulin-Different-Phenotype (%) [2, 4]: 48% and 50%; Total Cell Count [2, 4]: 880 and 697; Population Apoptotic (%) [2, 5]: 49% and 41%; Population Fragmented Nuclei (%) [2, 5]: 2% and 4%; Population Healthy Nuclei (%) [2, 5]: 86% and 81%; Population Hoechst High Intensity Objects (%) [2, 5]: 8% and 4%; Population Membrane Permeable-Phenotype (%) [2, 5]: 4% and 6%; Population Mitochondria Different-Phenotype (%) [2, 5]: 14% and 18%; Population Mitotic Cells (%) [2, 5]: 50% and 58%; Population Normal (%) [2, 5]: 91% and 95%; Population Pyknosed Nuclei (%) [2, 5]: 11% and 14%; Population Tubulin-Different-Phenotype (%) [2, 5]: 57% and 50%; Total Cell Count [2, 5]: 669 and 576; Population Apoptotic (%) [2, 6]: 36% and 39%; Population Fragmented Nuclei (%) [2, 6]: 5%; Population Healthy Nuclei (%) [2, 6]: 87% and 88%; Population Hoechst High Intensity Objects (%) [2, 6]: 8%; Population Membrane Permeable-Phenotype (%) [2, 6]: 4% and 3%; Population Mitochondria Different-Phenotype (%) [2, 6]: 3% and 5%; Population Mitotic Cells (%) [2, 6]: 63% and 60%; Population Normal (%) [2, 6]: 91%; Population Pyknosed Nuclei (%) [2, 6]: 6% and 5%; Population Tubulin-Different-Phenotype (%) [2, 6]: 27% and 32%; Total Cell Count [2, 6]: 1449 and 1121; Population Apoptotic (%) [2, 7]: 54% and 40%; Population Fragmented Nuclei (%) [2, 7]: 6%; Population Healthy Nuclei (%) [2, 7]: 85% and 83%; Population Hoechst High Intensity Objects (%) [2, 7]: 8% and 5%; Population Membrane Permeable-Phenotype (%) [2, 7]: 3%; Population Mitochondria Different-Phenotype (%) [2, 7]: 5% and 8%; Population Mitotic Cells (%) [2, 7]: 45% and 59%; Population Normal (%) [2, 7]: 91% and 94%; Population Pyknosed Nuclei (%) [2, 7]: 7% and 10%; Population Tubulin-Different-Phenotype (%) [2, 7]: 37% and 33%; Total Cell Count [2, 7]: 1033 and 815; Population Apoptotic (%) [2, 8]: 10% and 15%; Population Fragmented Nuclei (%) [2, 8]: 14% and 10%; Population Healthy Nuclei (%) [2, 8]: 83% and 86%; Population Hoechst High Intensity Objects (%) [2, 8]: 9% and 10%; Population Membrane Permeable-Phenotype (%) [2, 8]: 5% and 3%; Population Mitochondria Different-Phenotype (%) [2, 8]: 0%; Population Mitotic Cells (%) [2, 8]: 89% and 84%; Population Normal (%) [2, 8]: 90% and 89%; Population Pyknosed Nuclei (%) [2, 8]: 2% and 3%; Population Tubulin-Different-Phenotype (%) [2, 8]: 13% and 15%; Total Cell Count [2, 8]: 3573 and 2488; Population Apoptotic (%) [2, 9]: 16% and 17%; Population Fragmented Nuclei (%) [2, 9]: 15% and 13%; Population Healthy Nuclei (%) [2, 9]: 81% and 83%; Population Hoechst High Intensity Objects (%) [2, 9]: 8% and 9%; Population Membrane Permeable-Phenotype (%) [2, 9]: 7% and 4%; Population Mitochondria Different-Phenotype (%) [2, 9]: 0% and 1%; Population Mitotic Cells (%) [2, 9]: 83% and 82%; Population Normal (%) [2, 9]: 91% and 90%; Population Pyknosed Nuclei (%) [2, 9]: 3% and 2%; Population Tubulin-Different-Phenotype (%) [2, 9]: 19% and 15%; Total Cell Count [2, 9]: 2549 and 1775; Population Apoptotic (%) [3, 4]: 33% and 32%; Population Healthy Nuclei (%) [3, 4]: 66% and 85%; Population Hoechst High Intensity Objects (%) [3, 4]: 0%; Population Membrane Permeable-Phenotype (%) [3, 4]: 0%; Population Mitochondria Different-Phenotype (%) [3, 4]: 0%; Population Mitotic Cells (%) [3, 4]: 66% and 68%; Population Normal (%) [3, 4]: 100%; Population Pyknosed Nuclei (%) [3, 4]: 10% and 9%; Population Tubulin-Different-Phenotype (%) [3, 4]: 65% and 81%; Population Apoptotic (%) [3, 5]: 100% and 43%; Population Hoechst High Intensity Objects (%) [3, 5]: 0%; Population Membrane Permeable-Phenotype (%) [3, 5]: 0% and 2%; Population Mitochondria Different-Phenotype (%) [3, 5]: 0%; Population Normal (%) [3, 5]: 100% and 99%; Population Pyknosed Nuclei (%) [3, 5]: 6%; Population Tubulin-Different-Phenotype (%) [3, 5]: 85% and 66%; Population Apoptotic (%) [3, 6]: 50% and 26%; Population Healthy Nuclei (%) [3, 6]: 68% and 89%; Population Hoechst High Intensity Objects (%) [3, 6]: 0%; Population Membrane Permeable-Phenotype (%) [3, 6]: 0% and 1%; Population Mitochondria Different-Phenotype (%) [3, 6]: 0%; Population Mitotic Cells (%) [3, 6]: 50% and 73%; Population Normal (%) [3, 6]: 100% and 99%; Population Pyknosed Nuclei (%) [3, 6]: 15% and 7%; Population Tubulin-Different-Phenotype (%) [3, 6]: 61% and 84%; Population Apoptotic (%) [3, 7]: 100% and 36%; Population Healthy Nuclei (%) [3, 7]: 32% and 87%; Population Hoechst High Intensity Objects (%) [3, 7]: 0%; Population Membrane Permeable-Phenotype (%) [3, 7]: 0% and 2%; Population Mitochondria Different-Phenotype (%) [3, 7]: 0%; Population Normal (%) [3, 7]: 100%; Population Pyknosed Nuclei (%) [3, 7]: 2% and 8%; Population Tubulin-Different-Phenotype (%) [3, 7]: 64% and 78%; Population Apoptotic (%) [3, 8]: 50% and 49%; Population Fragmented Nuclei (%) [3, 8]: 12% and 3%; Population Healthy Nuclei (%) [3, 8]: 72% and 88%; Population Hoechst High Intensity Objects (%) [3, 8]: 0%; Population Membrane Permeable-Phenotype (%) [3, 8]: 0% and 1%; Population Mitochondria Different-Phenotype (%) [3, 8]: 0%; Population Mitotic Cells (%) [3, 8]: 50%; Population Normal (%) [3, 8]: 100% and 99%; Population Pyknosed Nuclei (%) [3, 8]: 15% and 7%; Population Tubulin-Different-Phenotype (%) [3, 8]: 62% and 85%; Population Apoptotic (%) [3, 9]: 100% and 55%; Population Healthy Nuclei (%) [3, 9]: 31% and 91%; Population Hoechst High Intensity Objects (%) [3, 9]: 0%; Population Membrane Permeable-Phenotype (%) [3, 9]: 0% and 1%; Population Mitochondria Different-Phenotype (%) [3, 9]: 0%; Population Normal (%) [3, 9]: 100%; Population Pyknosed Nuclei (%) [3, 9]: 1% and 5%; Population Tubulin-Different-Phenotype (%) [3, 9]: 77% and 80%
